Experimental data published in ChEMBL document CHEMBL1121573, “2-(Aminomethyl)phenols, a new class of saluretic agents. 1. Effects of nuclear substitution” (J Med Chem, 1980).

Legend:
Rattus norvegicus [1] = assay: Compound administered orally at a dose of 1 mg/kg was evaluated for salidiuretic activity measured as sodium ion excretion in Rat; settings: in vivo, po
Rattus norvegicus [2] = assay: Oral diuretic activity was evaluated by measuring Na+ excretion in Rat at 9 mg/kg […] ( 0 - 5 hr); format: ADME, organism-based, Urine; set-up: dose 9 mg/kg
Procedure, shortened: (§1)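 Female Charles-River rats (150–170 g) were kept overnight on a sugar diet with water ad libitum. Compound was dissolved in DMF, then diluted with water containing Tween 80 (3 drops/100 mL) to a final 4% DMF, and given po in 5.0 mL. Rats were housed three per metabolism cage. Urine from 0–5 h was analysed for Na+, K+ and Cl−, with concurrent placebo controls. Values are mequiv × 100 per cage, geometric mean of three cages per dose.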

Rattus norvegicus [3] = assay: Oral diuretic activity was evaluated by measuring Cl- excretion in Rat at 27 mg/kg after […] ( 0 - 5 hr); format: ADME, organism-based, Urine; set-up: dose 27 mg/kg, route intraperitoneal; settings: in vivo
Canis familiaris [4] = assay: Oral diuretic activity was evaluated by measuring Na+ excretion in dog at 2 mg/kg after […] ( 0 - 6 hr); format: ADME, organism-based, Canis lupus familiaris, Urine; set-up: dose 2 mg/kg; settings: in vivo
Procedure, shortened: (§2)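 Dogs; spontaneous urine was pooled with bladder urine drained by catheter at the end of 6 h. Urine volume was measured, and aliquots were assayed for Na+, K+ and Cl− by standard methods. Values are geometric means, expressed as mequiv over 0–6 h.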

Rattus norvegicus [5] = assay: Maximum fall in mean arterial blood pressure was measured in SH rats when compound was administered at 20 mg/kg perorally; format: functional; settings: route oral
Rattus norvegicus [6] = assay: Maximum fall in mean arterial blood pressure was measured in SH rats when compound was administered at 40 mg/kg perorally; format: functional; settings: route oral
Rattus norvegicus [7] = assay: Oral diuretic activity was evaluated by measuring K+ excretion in Rat at 81 mg/kg […] ( 0 - 5 hr); format: ADME, organism-based, Urine; set-up: dose 81 mg/kg
Procedure, shortened: (§3)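 Female Charles-River rats (150–170 g) were kept overnight on a sugar diet with water ad libitum. Test substance was dissolved in DMF and diluted with water containing Tween 80 to a final 4% DMF vehicle, then given po in 5.0 mL. Rats were housed three per metabolism cage, and 0–5 h urine was assayed for Na⁺, K⁺ and Cl⁻ alongside concurrent placebo groups. Values are mequiv × 100 per cage, geometric means of three cages per dose.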

Canis familiaris [8] = assay: Oral diuretic activity was evaluated by measuring K+ excretion in dog at 5 mg/kg after ip administration ( 0 - 6 hr); format: ADME, organism-based, Canis lupus familiaris, Urine; set-up: dose 5 mg/kg, route intraperitoneal; settings: in vivo
Procedure, shortened: (§4)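 Spontaneous urine was pooled with bladder urine collected by catheterization at 6 h. Volume was measured and Na+, K+ and Cl− were determined by standard methods. Values are geometric means.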

Rattus norvegicus [9] = assay: Oral diuretic activity was evaluated by measuring Cl- excretion in Rat at 81 mg/kg after po administration ( 0 - 5 hr); settings: in vivo
Canis familiaris [10] = assay: Oral diuretic activity was evaluated by measuring K+ excretion in dog at 1 mg/kg after […] ( 0 - 6 hr); format: ADME, organism-based, Canis lupus familiaris, Urine; set-up: dose 1 mg/kg; settings: in vivo
Procedure, shortened: as §4

Rattus norvegicus [11] = assay: Evaluated for salidiuretic activity measured as sodium ion excretion in Rat, administered orally at a dose of 50 mg/kg; format: functional, Urine; set-up: unit not given beside the values; settings: route oral
Procedure, shortened: (§5)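 Female Charles-River rats (150–170 g), overnight on sugar diet with water ad libitum. Compound dissolved in DMF, diluted with water containing Tween 80 (final 4% DMF), given po in 5.0 mL; concurrent vehicle placebo. Three rats per metabolism cage; 0–5 h urine analysed for Na+, K+, Cl-. Values: mequiv × 100 per cage, geometric means of three cages per dose; scored 0–6 by Na+.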

Rattus norvegicus [12] = assay: Oral diuretic activity was evaluated by measuring K+ excretion in Rat at 27 mg/kg after po administration ( 0 - 5 hr); settings: in vivo
Rattus norvegicus [13] = species: Rattus norvegicus; assay: Time taken for the decrease in arterial pressure was measured; format: functional, Artery
Canis familiaris [14] = assay: Oral diuretic activity was evaluated by measuring K+ excretion in dog at 2 mg/kg after ip administration ( 0 - 6 hr); format: ADME, organism-based, Canis lupus familiaris, Urine; set-up: route intraperitoneal, dose 2 mg/kg; settings: in vivo
Procedure, shortened: as §4

Rattus norvegicus [15] = assay: Oral diuretic activity was evaluated by measuring Cl- excretion in Rat at 3 mg/kg after […] ( 0 - 5 hr); format: ADME, organism-based, Urine; set-up: dose 3 mg/kg, route intraperitoneal; settings: in vivo
Rattus norvegicus [16] = assay: Oral diuretic activity was evaluated by measuring K+ excretion in Rat at 9 mg/kg after […] ( 0 - 5 hr); format: ADME, organism-based, Urine; set-up: dose 9 mg/kg; settings: in vivo
Procedure, shortened: as §3

Canis familiaris [17] = assay: Oral diuretic activity was evaluated by measuring Na+ excretion in dog at 1 mg/kg after ip administration ( 0 - 6 hr); format: ADME, organism-based, Canis lupus familiaris, Urine; set-up: dose 1 mg/kg, route intraperitoneal; settings: in vivo
Procedure, shortened: as §4

Canis familiaris [18] = assay: Compound administered intravenously at a dose of 5 mg/kg was evaluated for salidiuretic activity measured as sodium ion excretion in Dog; format: ADME, organism-based, Canis lupus familiaris, Urine; set-up: dose 5 mg/kg, route intravenous; settings: in vivo, iv
Procedure, shortened: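 Conditioned female mongrel dogs, postabsorptive, water-loaded (500 mL po) 1 h before sodium pentobarbital anesthesia (30 mg/kg iv). Bladder catheter; creatinine 4 g sc; phosphate–mannitol buffer pH 7.4 infused (3.0 mL/min) throughout. […] Urine Na+ measured; response scored 0–6.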

Canis familiaris [19] = assay: Oral diuretic activity was evaluated by measuring Cl- excretion in dog at 2 mg/kg after […] ( 0 - 6 hr); format: ADME, organism-based, Canis lupus familiaris, Urine; set-up: dose 2 mg/kg, route intraperitoneal; settings: in vivo
Rattus norvegicus [20] = assay: Oral diuretic activity was evaluated by measuring Na+ excretion in Rat at 27 mg/kg […] ( 0 - 5 hr); format: ADME, organism-based, Urine; set-up: dose 27 mg/kg
Procedure, shortened: as §1

Rattus norvegicus [21] = assay: Oral diuretic activity was evaluated by measuring Cl- excretion in Rat at 9 mg/kg […] ( 0 - 5 hr); format: ADME, organism-based, Urine; set-up: dose 9 mg/kg; settings: in vivo
Procedure, shortened: as §3

Rattus norvegicus [22] = assay: Oral diuretic activity was evaluated by measuring K+ excretion in Rat at 3 mg/kg […] ( 0 - 5 hr); format: ADME, organism-based, Urine; set-up: dose 3 mg/kg
Procedure, shortened: as §3

Canis familiaris [23] = assay: Oral diuretic activity was evaluated by measuring Cl- excretion in dog at 5 mg/kg after […] ( 0 - 6 hr); format: ADME, organism-based, Canis lupus familiaris, Urine; set-up: dose 5 mg/kg, route intraperitoneal; settings: in vivo
Rattus norvegicus [24] = assay: Oral diuretic activity was evaluated by measuring Na+ excretion in Rat at 3 mg/kg […] ( 0 - 5 hr); format: ADME, organism-based, Urine; set-up: dose 3 mg/kg
Procedure, shortened: as §1

[25] = Evaluated for salidiuretic activity measured as sodium ion excretion in Rat, administered orally at a dose of 16.5 mg/kg; format: organism-based; set-up: dose 16.5 mg/kg; settings: Urine
Procedure, shortened: as §5

Canis familiaris [26] = assay: Oral diuretic activity was evaluated by measuring Cl- excretion in dog at 1 mg/kg after […] ( 0 - 6 hr); format: ADME, organism-based, Canis lupus familiaris, Urine; set-up: dose 1 mg/kg, route intraperitoneal; settings: in vivo
[27] = Compound administered orally at a dose of 5 mg/kg was evaluated for salidiuretic activity measured as sodium ion excretion in Rat; format: organism-based; set-up: dose 5 mg/kg; settings: Urine
Procedure, shortened: as §5

Canis familiaris [28] = assay: Oral diuretic activity was evaluated by measuring Na+ excretion in dog at 5 mg/kg after […] ( 0 - 6 hr); format: ADME, organism-based, Canis lupus familiaris, Urine; set-up: dose 5 mg/kg; settings: in vivo
Procedure, shortened: as §2

- Diuretic activity (Rattus norvegicus [1]): 2.1
- Diuretic activity (Rattus norvegicus [2]): 2.68
- Diuretic activity (Rattus norvegicus [3]): 4.31
- Diuretic activity (Canis familiaris [4]): 40.38
- Diuretic activity (Rattus norvegicus [7]): 0.9
- Diuretic activity (Canis familiaris [8]): 10.38
- Diuretic activity (Rattus norvegicus [9]): 4.87
- Diuretic activity (Canis familiaris [10]): 6.5
- Diuretic activity (Rattus norvegicus [12]): 0.94
- Diuretic activity (Canis familiaris [14]): 9.13
- Diuretic activity (Rattus norvegicus [15]): 2.4
- Diuretic activity (Rattus norvegicus [16]): 0.71
- Diuretic activity (Canis familiaris [17]): 28.38
- Diuretic activity (Canis familiaris [18]): > 900
- Diuretic activity (Canis familiaris [19]): 51.63
- Diuretic activity (Rattus norvegicus [20]): 3.16
- Diuretic activity (Rattus norvegicus [21]): 3.7
- Diuretic activity (Rattus norvegicus [22]): 0.52
- Diuretic activity (Canis familiaris [23]): 54.25
- Diuretic activity (Rattus norvegicus [24]): 1.75
- Diuretic activity (Canis familiaris [26]): 38.25
- Diuretic activity (Canis familiaris [28]): 43.13
Compound: CC(C)(C)c1cc(Cl)c(O)c(CN)c1.Cl
- MAP (Rattus norvegicus [5]): 9 mmHg
- MAP (Rattus norvegicus [6]): 35 mmHg
- Diuretic activity (Rattus norvegicus [11]): 3.9
- Duration (Rattus norvegicus [13]): 24 h
- Diuretic activity [25]: 4.2
- Diuretic activity [27]: 3.6
